Read-outs that look alike come from different tables or passages of the source.
How the values were obtained:
[1] = assay type: in vivo, human
P-gp [2] = target: T1, P-gp (Homo sapiens, UniProt P08183); assay type: in vivo
P-gp [3] = target: T1, P-gp; conditions: single dose venetoclax 100 mg, female healthy volunteers; cited from earlier work
[4] = cited from earlier work
CYP3A = assay: Ritonavir-venetoclax drug interaction study, observed exposure ratios; assay type: in vivo, human
Outline: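 20 female subjects, […], all drugs given orally; serial blood sampling for plasma levels of both the test compound and the CYP3A inhibitor. Validated assays had LLOQ 2.11 ng/mL (test compound) and 9.73 ng/mL (inhibitor), bias -4.7% to 7.1%, and CV 1.6% to 9.6%. Ratio is Cmax or AUC on coadministration over dosing alone; AUC96 runs 0–96 h postdose.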

[5] = assay type: in vivo, human; remark: listed apart in the source
[6] = fed conditions; cited from earlier work
[7] = Cohort 1: venetoclax 10 mg with single dose ritonavir 50 mg vs venetoclax alone, period 1 day 1 vs period 2 day 1
[8] = Cohort 2: venetoclax 10 mg with single dose ritonavir 100 mg vs venetoclax alone, period 1 day 1 vs period 2 day 1
[9] = Cohort 3: venetoclax 10 mg with ritonavir 50 mg q.d. for 11 days vs venetoclax alone, multiple-dose effect, period 1 day 1 vs period 2 day 11

T1 sequence (P08183 whole entry): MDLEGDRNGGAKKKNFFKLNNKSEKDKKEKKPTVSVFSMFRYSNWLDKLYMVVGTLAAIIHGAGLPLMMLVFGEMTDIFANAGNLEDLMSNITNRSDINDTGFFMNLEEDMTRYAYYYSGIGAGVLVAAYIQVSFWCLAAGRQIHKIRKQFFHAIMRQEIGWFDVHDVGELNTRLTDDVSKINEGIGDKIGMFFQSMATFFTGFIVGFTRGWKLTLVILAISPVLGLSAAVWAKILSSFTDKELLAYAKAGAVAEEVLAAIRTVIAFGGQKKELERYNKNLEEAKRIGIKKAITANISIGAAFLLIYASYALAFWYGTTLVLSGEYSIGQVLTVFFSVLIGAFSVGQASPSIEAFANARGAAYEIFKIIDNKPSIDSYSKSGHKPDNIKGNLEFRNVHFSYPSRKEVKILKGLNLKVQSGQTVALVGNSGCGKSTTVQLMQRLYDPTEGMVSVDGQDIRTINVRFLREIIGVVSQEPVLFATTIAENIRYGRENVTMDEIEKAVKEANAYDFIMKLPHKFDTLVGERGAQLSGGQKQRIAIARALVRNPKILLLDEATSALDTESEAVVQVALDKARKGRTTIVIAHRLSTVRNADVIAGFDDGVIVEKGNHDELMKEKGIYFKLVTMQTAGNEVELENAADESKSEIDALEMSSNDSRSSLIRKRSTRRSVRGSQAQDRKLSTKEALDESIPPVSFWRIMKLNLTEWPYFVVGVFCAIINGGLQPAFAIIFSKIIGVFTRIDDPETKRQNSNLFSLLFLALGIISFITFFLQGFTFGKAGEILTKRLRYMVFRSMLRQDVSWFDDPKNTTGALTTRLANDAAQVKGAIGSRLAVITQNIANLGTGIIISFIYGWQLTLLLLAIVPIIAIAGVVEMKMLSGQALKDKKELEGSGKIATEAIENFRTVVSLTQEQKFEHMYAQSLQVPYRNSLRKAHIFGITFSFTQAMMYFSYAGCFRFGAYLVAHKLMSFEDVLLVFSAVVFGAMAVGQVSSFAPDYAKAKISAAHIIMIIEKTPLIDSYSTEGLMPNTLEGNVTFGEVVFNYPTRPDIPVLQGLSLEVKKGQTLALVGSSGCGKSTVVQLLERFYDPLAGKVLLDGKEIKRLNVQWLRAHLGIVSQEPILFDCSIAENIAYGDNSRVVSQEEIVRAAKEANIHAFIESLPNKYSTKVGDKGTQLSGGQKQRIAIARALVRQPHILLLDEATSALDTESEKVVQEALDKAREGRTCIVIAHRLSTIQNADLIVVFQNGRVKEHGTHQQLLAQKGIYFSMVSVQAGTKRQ

C[C@H]1O[C@@H](O[C@H]2[C@@H](O)C[C@H](O[C@H]3[C@@H](O)C[C@H](O[C@H]4CC[C@@]5(C)[C@H](CC[C@@H]6[C@@H]5C[C@@H](O)[C@]5(C)[C@@H](C7=CC(=O)OC7)CC[C@]65O)C4)O[C@@H]3C)O[C@@H]2C)C[C@H](O)[C@@H]1O [digoxin]
CL BSV (between subject variability) ([1]; VEN-DIG model): 12.3 %CV | V2 BSV (between subject variability) ([1]; VEN-DIG model): 28.9 %CV | ALAG (absorption lag time) ([1]; VEN-DIG model final estimate): 0.536 h | Fe (fraction of administered drug excreted into the urine) ([1]; VEN-DIG model final estimate): 0.438% | Ka (first-order absorption rate constant) ([1]; VEN-DIG model final estimate): 0.777 h⁻¹ | V2 (volume of central compartment) ([1]; VEN-DIG model final estimate): 150 L | V3 (volume of peripheral compartment) ([1]; VEN-DIG model final estimate): 592 L | clearance ([1]; female, human, plasma, oral): 262 mL/min | increase of digoxin bioavailability (P-gp [2]; with venetoclax): 8% | changes in digoxin half-life or renal clearance (P-gp [3]): no changes | increase in digoxin AUC (P-gp [3]): 9% | increase in digoxin Cmax (P-gp [3]): 35% | absolute bioavailability [4]: ~ 80%

CC1(C)CCC(CN2CCN(c3ccc(C(=O)NS(=O)(=O)c4ccc(NCC5CCOCC5)c([N+](=O)[O-])c4)c(Oc4cnc5[nH]ccc5c4)c3)CC2)=C(c2ccc(Cl)cc2)C1 [venetoclax, Venetoclax]
AUCinf ratio, Observed Central value (CYP3A; [7]): 6.1 | Cmax ratio, Observed Central value (CYP3A; [7]): 2.4 | AUCinf ratio, Observed Central value (CYP3A; [8]): 8.1 | Cmax ratio, Observed Central value (CYP3A; [8]): 2.3 | AUC96 ratio, Observed Central value (CYP3A; [9]): 7.9 | Cmax ratio, Observed Central value (CYP3A; [9]): 2.4 | CL BSV (between subject variability) ([5]; RTV-VEN model): 32.6 %CV | T50 BSV (between subject variability) ([5]; RTV-VEN model): 26.1 %CV | V2 BSV (between subject variability) ([5]; RTV-VEN model): 64 %CV | V2 (volume of central compartment) ([5]; RTV-VEN model final estimate): 26.8 L | V3 (volume of peripheral compartment) ([5]; RTV-VEN model final estimate): 83.5 L | Kamax (maximum absorption rate constant) ([5]; RTV-VEN model final estimate, time-dependent absorption): 4.76 day⁻¹ | γ (shape factor) ([5]; RTV-VEN model, fixed, estimated value from venetoclax combined data): 5 (fixed ^*) | CL BSV (between subject variability) ([1]; VEN-DIG model): 22 %CV | ALAG (absorption lag time) ([1]; VEN-DIG model final estimate): 1.72 h | Ka (first-order absorption rate constant) ([1]; VEN-DIG model final estimate): 0.209 h⁻¹ | V2 (volume of central compartment) ([1]; VEN-DIG model final estimate): 19.1 L | V3 (volume of peripheral compartment) ([1]; VEN-DIG model final estimate): 25.4 L | IC50 (P-gp [2]): 0.377 µM | half-life [6]: ~ 15 hours

CC(C)c1nc(CN(C)C(=O)N[C@H](C(=O)N[C@@H](Cc2ccccc2)C[C@H](O)[C@H](Cc2ccccc2)NC(=O)OCc2cncs2)C(C)C)cs1 [ritonavir]
CL BSV (between subject variability) ([5]; RTV-VEN model): 17.9 %CV | V2 BSV (between subject variability) ([5]; RTV-VEN model): 54.7 %CV | V2 (volume of central compartment) ([5]; RTV-VEN model final estimate): 30.7 L | Ka (absorption rate constant) ([5]; RTV-VEN model final estimate, first-order absorption): 1.17 day⁻¹

Reference: publication PMC7214649 (Clinical and Translational Science, 2020)
